Tests used:
rat renal cortex = details: cited from earlier work
[1] = tested on: endothelial progenitor cells; details: cells from sham or infarcted rodents; cited from earlier work
[2] = tested on: HEK 293T cells transfected with the empty vector; assay: [125I]Ang-; type: binding, Human
[3] = tested on: rabbit aortic smooth muscle cells; details: cited from earlier work
[4] = tested on: HEK 293T cells transfected with the empty vector (mock); assay: [3H]arachidonic acid; type: cell-based, Human; details: Ang-(1-7) during 15 min, 37 °C
How it was run: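 They were washed with DMEM containing 2% BSA, then exposed to test peptide at 37 °C for the stated times. Supernatant radioactivity was counted, and total cellular radioactivity came from cells solubilized in 1 mol/L NaOH. Fractional release (% of total) was expressed as percent of unstimulated control (100%), mean ± SEM.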

megalin = details: scavenger receptor megalin; cited from earlier work

Substance: Angiotensin-(1-7) [Ang-(1-7)]
- Ang-(1-7) response, phosphatidylcholine biosynthesis (rat renal cortex): decrease in Ang-(1-7) response
- Ang-(1-7)-induced proliferation of endothelial progenitor cells, responsiveness [1]: attenuation in responsiveness
- Ang-(1-7) binding ([2]; 0.5 nmol/L [125I]Ang-(1-7), 4°C, 60 min): undetectable
- total binding ([2]; 0.5 nmol/L [125I]Ang-(1-7), 4°C, 60 min, mean ± SEM): 480±68 cpm
- nonspecific binding ([2]; in the presence of 10 μmol/L unlabeled Ang-(1-7), mean ± SEM): 395±87 cpm
- Ang-(1-7) response in releasing AA from tissue lipids and stimulating 6-keto-prostaglandin F1α production [3]: decrease in Ang-(1-7) response
- [3H]AA release, mock cells [4]: no changes in [^3H]AA release
- binding and internalization by megalin (megalin): binds and internalizes Ang-(1-7)

Source: paper PMC3141282 (Hypertension, 2011)
